The text below walks through data of ChEMBL document CHEMBL1143070, “Catechin gallates are NADP+-competitive inhibitors of glucose-6-phosphate dehydrogenase and other enzymes that employ NADP+ as a coenzyme” (Bioorg Med Chem, 2008).

Calls of active or inactive are those of the source. The rule behind the calls is not given here.

Data set [1] deals with T1, Glucose-6-phosphate 1-dehydrogenase (Saccharomyces cerevisiae S288c, UniProt P11412).
T1 sequence (P11412 whole entry): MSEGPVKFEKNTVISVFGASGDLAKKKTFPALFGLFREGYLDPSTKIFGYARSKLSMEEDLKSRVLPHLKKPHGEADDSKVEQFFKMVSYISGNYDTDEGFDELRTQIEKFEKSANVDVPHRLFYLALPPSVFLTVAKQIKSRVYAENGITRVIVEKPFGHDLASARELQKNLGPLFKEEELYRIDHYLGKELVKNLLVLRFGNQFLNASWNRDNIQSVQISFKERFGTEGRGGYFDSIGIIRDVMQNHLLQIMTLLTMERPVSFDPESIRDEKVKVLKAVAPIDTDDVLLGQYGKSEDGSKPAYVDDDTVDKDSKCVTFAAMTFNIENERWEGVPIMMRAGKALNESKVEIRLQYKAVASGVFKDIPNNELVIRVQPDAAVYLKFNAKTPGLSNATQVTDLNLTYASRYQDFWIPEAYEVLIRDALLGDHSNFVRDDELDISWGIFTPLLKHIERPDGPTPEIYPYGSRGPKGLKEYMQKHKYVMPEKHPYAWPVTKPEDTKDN
In words: Inhibition of yeast G6PD.

The subject of data set [2] is 3T3-L1. As to the kind of experiment: Inhibition of G6PD-mediated NADPH production in mouse 3T3-L1 cells at above 100 umol/L. The class given is cell-based. An outline of the steps:
(§1)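 Fully differentiated 3T3-L1 adipocytes were lysed in NETN buffer and spun at 4 °C; supernatants were used at once. 1.0 µg protein was incubated at 30 °C with inhibitor (DMSO <0.2% v/v) in 0.1 mol/L Tris pH 7.5, 150 mmol/L NaCl, 6 mmol/L MgCl2, 0.5 mmol/L G6P, 0.5 mmol/L 6-phosphogluconate and 0.25 mmol/L NADP+. Total NADPH production was normalized to Bradford protein. Values are means of three independent experiments.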

Data set [3] has as its target 6-phosphogluconate dehydrogenase, decarboxylating (Saccharomyces cerevisiae) (UniProt P38720). In words: Inhibition of 6PGD.
Data set [4] can be described thus: Inhibition of IDH.
A short description of data set [5]: (§2) Inhibition of G6PD-mediated NADPH production in mouse 3T3-L1 cells. Type of data set: cell-based. An outline of the steps:
as §1

The test system of data set [6] is 3T3-L1. As to the kind of experiment: Ratio of IC50 for yeast G6PD to IC50 for G6PD-mediated NADPH production in mouse 3T3-L1 cells. The class given is cell-based.
For data set [7], the system named is 3T3-L1. The data set is described as §2. The class given is cell-based. An outline of the steps: as §1
For the next data set, the system named is Homo sapiens. In words: Plasma concentration in human at 50 mg, po. The note with it: in vivo.

Sequence of 6-phosphogluconate dehydrogenase, decarboxylating (Saccharomyces cerevisiae) (P38720 whole entry, looked up): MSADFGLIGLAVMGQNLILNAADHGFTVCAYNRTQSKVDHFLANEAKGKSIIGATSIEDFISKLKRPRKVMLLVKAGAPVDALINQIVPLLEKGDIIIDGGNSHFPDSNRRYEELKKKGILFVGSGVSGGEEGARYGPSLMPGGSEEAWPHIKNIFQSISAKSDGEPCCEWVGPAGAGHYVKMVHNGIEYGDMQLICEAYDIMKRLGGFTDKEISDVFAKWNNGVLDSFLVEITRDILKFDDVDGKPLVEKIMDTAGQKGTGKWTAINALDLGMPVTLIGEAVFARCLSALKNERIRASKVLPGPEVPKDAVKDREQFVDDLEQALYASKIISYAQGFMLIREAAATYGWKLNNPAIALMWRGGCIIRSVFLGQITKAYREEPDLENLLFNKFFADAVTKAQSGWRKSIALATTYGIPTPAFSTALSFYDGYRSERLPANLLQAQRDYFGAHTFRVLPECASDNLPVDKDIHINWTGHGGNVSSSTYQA

With `Oc1cccc(/C=N/NC(=S)N/N=C/c2cccc(O)c2O)c1O`, the IC50 in data set [1] was 56.4 µM. This lies in the double-digit micromolar range.
The molecule `CCOc1cccc(-c2cc(C(=O)N/N=C/c3ccccc3O)[nH]n2)c1` registered an IC50 in data set [1] of 21.8 µM.
For `C[C@]12CC[C@H](O)CC1=CC[C@@H]1[C@@H]2CC[C@]2(C)C(=O)CC[C@@H]12`, the inhibition in the data set on 3T3-L1 [2] was found to be 40%.
For the molecule `O=C(O[C@@H]1Cc2c(O)cc(O)cc2O[C@H]1c1ccc(O)c(O)c1)c1cc(O)c(O)c(O)c1` [(-)-CATECHINGALLATE], the IC50 in data set [1] came to 0.24 µM; in data set [3], 1.28 µM; in data set [4], 6.62 µM; in data set [5] it was 25 µM. Further, the Ratio IC50 in the data set with 3T3-L1 [6] amounted to 100.
As to `Oc1cc(O)c2c(c1)O[C@@H](c1ccc(O)c(O)c1)[C@H](O)C2` [(-)-CATECHIN], the half-maximal inhibitory concentration (IC50) in data set [1] and in data set [4] was above 1000 µM in each case. In the data set with 3T3-L1 [7], the result was inactive.
Take `Oc1cc(O)c2c(c1)O[C@H](c1ccc(O)c(O)c1)[C@H](O)C2` [(-)-EPICATECHIN]: the IC50 in data set [1] and in data set [4] was above 1000 µM throughout. The result in the data set on 3T3-L1 [7] was inactive.
Consider `Oc1cc(O)c2c(c1)O[C@@H](c1cc(O)c(O)c(O)c1)[C@H](O)C2` [(-)-GALLOCATECHIN], for which the IC50 in data set [1] and in data set [4] was above 1000 µM each time. Moreover, the result in the data set with 3T3-L1 [7] was inactive.
For `O=C(O[C@@H]1Cc2c(O)cc(O)cc2O[C@@H]1c1ccc(O)c(O)c1)c1cc(O)c(O)c(O)c1` [EPICATECHIN GALLATE], the concentration for half-maximal inhibition (IC50) in data set [1] was found to be 0.18 µM; in data set [3], 1.21 µM; in data set [4], 10.8 µM; in data set [5], 25 µM. In the data set on 3T3-L1 [6], the Ratio IC50 turned out to be 100.
As for `Oc1cc(O)c2c(c1)O[C@H](c1cc(O)c(O)c(O)c1)[C@H](O)C2` [EPIGALLOCATECHIN], the IC50 in data set [1] and in data set [4] was above 1000 µM in each case. Further, the result in the data set on 3T3-L1 [7] was inactive.
Consider `O=C(O[C@@H]1Cc2c(O)cc(O)cc2O[C@@H]1c1cc(O)c(O)c(O)c1)c1cc(O)c(O)c(O)c1` [EPIGALOCATECHIN GALLATE], for which, in the data set on Homo sapiens, the concentration amounted to 300 nM. Also, the IC50 in data set [1] was determined as 0.25 µM; in data set [3], 0.72 µM; in data set [4], 6.44 µM; in data set [5], 25 µM. In addition, the Ratio IC50 in the data set on 3T3-L1 [6] was determined as 100.
As to `O=C(O[C@@H]1Cc2c(O)cc(O)cc2O[C@H]1c1cc(O)c(O)c(O)c1)c1cc(O)c(O)c(O)c1` [GALLOCATECHIN GALLATE], the IC50 in data set [1] is 0.23 µM; in data set [3], 1.45 µM; in data set [4], 2.72 µM; in data set [5], 25 µM. The Ratio IC50 in the data set on 3T3-L1 [6] stood at 100.
